The values that follow come from ChEMBL document CHEMBL1138681, “Identification of structurally diverse growth hormone secretagogue agonists by virtual screening and structure-activity relationship analysis of 2-formylaminoacetamide derivatives” (J Med Chem, 2004).

By pIC50 is commonly meant the negative decadic logarithm of the IC50, by convention in mol/L. A higher pIC50 goes with a small IC50. Usually pKi stands for −log10 of the Ki, conventionally taken in molar units. A low value points to a high Ki.

The target of assay [1] is T1, Growth hormone secretagogue receptor type 1 (Homo sapiens, UniProt Q92847). Briefly: Binding affinity for human growth hormone secretagogue receptor was determined using [125I]ghrelin. In a few lines: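 Competition binding with (125I)ghrelin (human) at the GHS receptor, run by a contract laboratory following published methods. Ki values were derived from binding curves.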

In assay [2] the target is T1, Growth hormone secretagogue receptor type 1. Briefly: Tested for growth hormone secretagogue activity in A93 cell line using a calcium flux assay at 10 uM (Relative to compound T1). Format: functional, cell-based. A general note: Calcium assays in cells follow changes in intracellular calcium, usually with a dye or a luminescent sensor.
For assay [3] the target is unchanged. Briefly: Tested for growth hormone secretagogue activity in A93 cell line using a calcium flux assay at 10 uM (Relative to compound T1); NA means not active. Type of assay: functional, cell-based.
The target is the same in assay [4]. Briefly: Binding affinity for human growth hormone secretagogue receptor using [125I]ghrelin; NA means not active. A digest of the protocol:
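Radioligand displacement with (125I)ghrelin (human) at GHS receptor, run by a contract lab following published methods; Ki values reported; binding curves in supplement.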

pIC50, pKi: −log10 of the molar value. Activity calls are given as the source filed them. The calls are words filed in the database; no cut-off is given here.

T1 sequence (Q92847 whole entry): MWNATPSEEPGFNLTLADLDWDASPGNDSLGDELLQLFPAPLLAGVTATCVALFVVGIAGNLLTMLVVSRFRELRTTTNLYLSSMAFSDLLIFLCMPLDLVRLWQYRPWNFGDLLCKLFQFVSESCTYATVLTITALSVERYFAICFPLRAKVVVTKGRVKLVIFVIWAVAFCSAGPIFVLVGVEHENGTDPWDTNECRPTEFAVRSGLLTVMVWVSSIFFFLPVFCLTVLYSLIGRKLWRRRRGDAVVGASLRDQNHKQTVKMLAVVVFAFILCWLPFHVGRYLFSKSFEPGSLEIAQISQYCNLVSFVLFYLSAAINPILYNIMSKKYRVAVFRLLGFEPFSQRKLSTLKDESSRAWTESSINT

`CCN(CC)CCN1C(=O)[C@@](O)(c2ccccc2Cl)c2c1cc(C(N)=O)cc2C(F)(F)F` gave a pIC50 in assay [1] of 8.92.

Compound `CCN(CC)CCCN(C(=O)c1ccc(-c2ccccc2)[nH]1)C(Cc1ccc(C)o1)C(=O)NC1CCCCC1` (stereo unspecified) showed a pKi in assay [1] of 5.93. Moreover, in assay [2], the Activity was 0.28.

Regarding `CCCC(C(=O)NC1CCCCC1)N(CCCN(CC)CC)C(=O)c1ccc(-c2ccccc2)[nH]1` (stereo unspecified), the pKi in assay [1] was 6.06. In addition, the Activity in assay [2] was 1.37.

On to `CCN(CC)CCCN(C(=O)c1ccc(-c2ccccc2)[nH]1)C(C(=O)NC1CCCCC1)c1cc(OC)c(OC)c(OC)c1` (stereo unspecified), for which the result in assay [3] was inactive.

On to `CCN(CC)CCCN(C(=O)CCN1CCCc2ccccc21)C(C(=O)NC1CCCCC1)c1ccc(F)cc1` (stereo unspecified), for which the negative-log Ki (pKi) in assay [1] was 5.69. In addition, the Activity in assay [2] turned out to be 0.31.

`CCOC(=O)CN(C(=O)c1ccc(-c2ccccc2)[nH]1)C(C)C(=O)NC1CCCCC1` (stereo unspecified): the result in assay [3] was inactive.

With `Cc1ccc(CC(C(=O)NC2CCCCC2)N(C(=O)c2ccc(-c3ccccc3)[nH]2)C2CCCC2)o1` (stereo unspecified), in assay [3], the result was inactive.

`O=C(NC1CCCC1)C(c1ccncc1)N(C(=O)c1ccc(-c2ccccc2)[nH]1)c1ccccc1` (stereo unspecified): the outcome in assay [3] was inactive.

`Cc1ccc(CC(C(=O)NC2CCCCC2)N(Cc2ccccc2)C(=O)c2ccc(-c3ccccc3)[nH]2)o1` (stereo unspecified): the outcome in assay [3] was inactive.

For `CCN(CC)CCCN(C(=O)c1ccc(-c2ccccc2)[nH]1)C(C(=O)NC1CCCCC1)c1ccc(OC)c(OC)c1` (stereo unspecified), the pKi in assay [1] was 5.58. Also, the Activity in assay [2] was found to be 0.32.

For the compound `O=C(NC1CCCCC1)C(c1ccc(F)cc1)N(CCCN1CCOCC1)C(=O)c1ccc(-c2ccccc2)[nH]1` (stereo unspecified), in assay [4], the Ki result is recorded as “Not Active”.

Turning to `CCN(CC)CCN(C(=O)c1ccc(-c2ccccc2)[nH]1)C(C(=O)NC1CCCCC1)c1c[nH]c2ccccc12` (stereo unspecified), the outcome in assay [3] was inactive.

For the compound `CCCCC(C(=O)NC1CCCCC1)N(CCCN(CC)CC)C(=O)c1ccc(-c2ccccc2)[nH]1` (stereo unspecified), the negative-log Ki (pKi) in assay [1] is 6.55. The Activity in assay [2] is 1.6.

On to `CCN(CC)CCN(C(=O)c1ccc(CN2CCCCC2)o1)C(C(=O)NC1CCCCC1)c1ccc(F)cc1` (stereo unspecified), for which, in assay [4], the Ki entry is reported as “Not Active”.

For `CCN(CC)CCCN(C(=O)c1snc(C(N)=O)c1N)C(C(=O)NC1CCCCC1)c1ccc(F)cc1` (stereo unspecified), the result in assay [3] was inactive.

As for `CCN(CC)CCCN(C(=O)c1ccc(-c2ccccc2)[nH]1)C(C(=O)NC1CCCCC1)c1ccc(C)cc1` (stereo unspecified), in assay [3], the outcome was inactive.

Consider `CCN(CC)CCN(C(=O)c1ccc(CN2CCCCC2)o1)C(C(=O)NC1CCCCC1)c1ccc(N(C)C)cc1` (stereo unspecified), for which the outcome in assay [3] was inactive.

Consider `COc1ccc(CN(C(=O)c2ccc(-c3ccccc3)[nH]2)C(C(=O)NC2CCCCC2)c2ccc(F)cc2)cc1` (stereo unspecified), for which the outcome in assay [3] was inactive.

Take `O=C(NC1CCCCC1)C(c1ccc(F)cc1)N(CCCN1CCOCC1)C(=O)c1ccc(CN2CCOCC2)o1` (stereo unspecified): the result in assay [3] was inactive.

In the case of `CCN(CC)CCN(C(=O)c1ccc(-c2ccccc2)[nH]1)C(C(=O)NC1CCCCC1)c1ccc(F)cc1` (stereo unspecified), in assay [1], the pKi is 5.86. Moreover, in assay [2], the Activity amounted to 0.24.

Compound `CCN(CC)CCCN(C(=O)c1ccc(-c2ccccc2)[nH]1)C(C(=O)NCc1ccc(F)cc1)c1ccc(F)cc1` (stereo unspecified) showed a pKi in assay [1] of 5.94. In assay [2], the Activity was determined as 0.45.

As to `COc1ccc(CN(C(=O)c2ccc(-c3ccccc3)[nH]2)C(C)C(=O)NC2CCCCC2)cc1` (stereo unspecified), in assay [3], the outcome was inactive.

In the case of `CCOc1ccc(C(C(=O)NC2CCCCC2)N(CCCN(CC)CC)C(=O)c2ccc(-c3ccccc3)[nH]2)cc1` (stereo unspecified), in assay [3], the outcome was inactive.

As for `O=C(NC1CCCCC1)C(c1ccc(F)cc1)N(CCN1CCOCC1)C(=O)c1ccc(-c2ccccc2)[nH]1` (stereo unspecified), the result in assay [3] was inactive.

In the case of `CCN(CC)CCCN(C(=O)c1ccc(-c2ccccc2)[nH]1)C(C(=O)NC1CCCCC1)c1ccncc1` (stereo unspecified), the pKi in assay [1] was 6.04. For the same compound, in assay [2], the Activity stood at 1.16.

In assay [1], `CCC(C(=O)NC1CCCCC1)N(CCCN(CC)CC)C(=O)c1ccc(-c2ccccc2)[nH]1` (stereo unspecified) had a pKi of 6.66. The Activity in assay [2] was 1.23.

For `CCN(CC)CCCN(C(=O)Cn1nnc(-c2ccc(OC)c(OC)c2)n1)C(C(=O)NC1CCCCC1)c1ccc(F)cc1` (stereo unspecified), in assay [3], the result was inactive.

Turning to `CCN(CC)CCCN(C(=O)c1ccc(-c2ccccc2)[nH]1)C(C(=O)NC1CCCCC1)c1ccc(O)cc1` (stereo unspecified), in assay [1], the pKi is 5.88. The Activity in assay [2] amounted to 0.52.

On to `CCN(CC)CCCN(C(=O)c1ccc(-c2ccccc2)[nH]1)C(C(=O)NC1CCCCC1)c1ccco1` (stereo unspecified), for which, in assay [3], the result was inactive.

In the case of `CCN(CC)CCCN(C(=O)c1ccc(-c2ccccc2)[nH]1)C(C(=O)NC1CCCCC1)c1cccs1` (stereo unspecified), the outcome in assay [3] was inactive.

Compound `CCN(CC)CCCN(C(=O)c1ccc(-c2ccccc2)[nH]1)C(C)C(=O)NC(C)(C)C` (stereo unspecified) gave a negative logarithm of the Ki (pKi) in assay [1] of 5.93. For the same compound, in assay [2], the Activity was 0.38.

`CCN(CC)CCCN(C(=O)c1ccc(-c2ccccc2)[nH]1)C(C)C(=O)NC1CCCCC1` (stereo unspecified) gave a pKi in assay [1] of 5.72. The Activity in assay [2] was determined as 0.96.

The compound `CCN(CC)CCCN(C(=O)c1ccc(-c2ccccc2)[nH]1)C(C(=O)NC1CCCCC1)c1ccc(F)cc1` (stereo unspecified) had a negative-log Ki (pKi) in assay [1] of 5.89. In addition, in assay [2], the Activity was 0.57.

As to `O=C(NC1CCCCC1)C(c1ccc(F)cc1)N(C(=O)c1ccc(-c2ccccc2)[nH]1)C1CCCCC1` (stereo unspecified), the outcome in assay [3] was inactive.

Consider `O=C(NC1CCCC1)C(c1ccncc1)N(CCCN1CCOCC1)C(=O)c1ccc(-c2ccccc2)[nH]1` (stereo unspecified), for which the outcome in assay [3] was inactive.

In the case of `CCN(CC)CCCN(C(=O)c1ccc(-c2ccccc2)[nH]1)C(C(=O)NC1CCCCC1)c1cc(OC)ccc1OC` (stereo unspecified), the result in assay [3] was inactive.

As for `O=C(NC1CCCCC1)C(c1ccc(F)cc1)N(C(=O)c1ccc(-c2ccccc2)[nH]1)c1ccccc1` (stereo unspecified), in assay [3], the outcome was inactive.

For the compound `CC(C)(C)NC(=O)C(c1ccc(F)cc1)N(CCCN1CCOCC1)C(=O)c1ccc(-c2ccccc2)[nH]1` (stereo unspecified), the Ki entry in assay [4] is listed as “Not Active”.
